Measurements: ChEMBL document CHEMBL4266033, “Neolymphostin A Is a Covalent Phosphoinositide 3-Kinase (PI3K)/Mammalian Target of Rapamycin (mTOR) Dual Inhibitor That Employs an Unusual Electrophilic Vinylogous Ester” (J Med Chem, 2018)
Calls of active or inactive are those of the source. The rule behind the calls is not given here.

Tests used:
[1] = molecular target: T1, Phosphatidylinositol 4,5-bisphosphate 3-kinase catalytic subunit gamma isoform (Homo sapiens, UniProt P48736); test: Binding affinity to human PI3Kgamma equilibrate for 1 hr followed by 30 fold dilution and re-equilibrate for 5 hrs by scan-kinetic platform assay
In short: (§1)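 scanKINETIC format on PI3Kα and PI3Kγ. […] Arm C: equilibrated 1 h. Arm B: equilibrated 1 h, diluted 30-fold, then re-equilibrated. Arm D: diluted immediately, then equilibrated. Kd compared with and without the dilution step to judge reversibility.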

[2] = Inhibition of PI3K in human HeLa cells assessed as reduction in EGF-stimulated AKT phosphorylation at T308 preincubated for 10 mins followed by EGF stimulation measured after 5 mins by Western blot analysis; type: cell-based
In short: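 HeLa cells were serum-starved overnight, pretreated with compound for 10 min, then stimulated with 10 ng mL-1 EGF for 5 min. Lysis was in boiling SDS sample buffer, with protein quantified at 660 nm. Equal protein was resolved by SDS-PAGE and Western blotted for pEGFR Tyr1068, pAKT Ser473/Thr308, and pERK1/2 Thr202/Tyr204 with total proteins and GAPDH, detected by ECL.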

[3] = molecular target: Phosphatidylinositol 4,5-bisphosphate 3-kinase catalytic subunit beta isoform (Homo sapiens, UniProt P42338); test: Binding affinity to human PI3Kbeta after 1 hr by KINOMEscan assay
[4] = molecular target: T2, Phosphatidylinositol 4,5-bisphosphate 3-kinase catalytic subunit delta isoform (Homo sapiens, UniProt O00329); test: Binding affinity to human PI3Kdelta after 1 hr by KINOMEscan assay
T2 sequence (O00329 whole entry): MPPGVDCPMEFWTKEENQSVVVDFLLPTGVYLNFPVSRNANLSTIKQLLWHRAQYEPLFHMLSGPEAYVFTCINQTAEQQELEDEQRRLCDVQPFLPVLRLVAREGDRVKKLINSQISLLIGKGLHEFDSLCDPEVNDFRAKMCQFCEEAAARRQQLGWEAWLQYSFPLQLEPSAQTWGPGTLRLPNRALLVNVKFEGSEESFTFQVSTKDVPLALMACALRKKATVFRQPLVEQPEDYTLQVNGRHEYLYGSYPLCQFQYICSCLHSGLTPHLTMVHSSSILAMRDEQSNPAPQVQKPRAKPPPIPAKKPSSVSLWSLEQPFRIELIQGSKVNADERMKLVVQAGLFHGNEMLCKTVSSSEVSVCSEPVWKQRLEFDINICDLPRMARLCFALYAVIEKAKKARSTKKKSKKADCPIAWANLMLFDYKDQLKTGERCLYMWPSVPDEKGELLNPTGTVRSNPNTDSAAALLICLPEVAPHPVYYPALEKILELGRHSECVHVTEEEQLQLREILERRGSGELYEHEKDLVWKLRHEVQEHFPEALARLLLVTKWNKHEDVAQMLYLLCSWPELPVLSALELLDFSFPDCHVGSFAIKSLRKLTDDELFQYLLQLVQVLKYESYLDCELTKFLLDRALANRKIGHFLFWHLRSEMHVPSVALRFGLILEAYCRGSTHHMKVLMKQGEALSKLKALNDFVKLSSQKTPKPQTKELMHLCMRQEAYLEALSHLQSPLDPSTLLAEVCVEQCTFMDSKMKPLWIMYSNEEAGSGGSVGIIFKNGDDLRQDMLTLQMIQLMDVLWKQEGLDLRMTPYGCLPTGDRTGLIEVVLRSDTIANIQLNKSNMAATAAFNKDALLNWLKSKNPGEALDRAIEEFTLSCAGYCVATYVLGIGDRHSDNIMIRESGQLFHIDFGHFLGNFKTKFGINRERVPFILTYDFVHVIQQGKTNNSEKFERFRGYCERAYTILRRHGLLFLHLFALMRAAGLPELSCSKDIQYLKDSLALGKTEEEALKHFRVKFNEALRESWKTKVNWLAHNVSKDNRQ

[5] = molecular target: Serine/threonine-protein kinase mTOR (Homo sapiens, UniProt P42345); test: Binding affinity to human mTOR after 1 hr by KINOMEscan assay
[6] = molecular target: T3, Phosphatidylinositol 4,5-bisphosphate 3-kinase catalytic subunit alpha isoform (Homo sapiens, UniProt P42336); test: Binding affinity to human PI3Kalpha diluted 30 fold and equilibrate for 6 hrs by scan-kinetic platform assay; in short: as §1
[7] = molecular target: T1, Phosphatidylinositol 4,5-bisphosphate 3-kinase catalytic subunit gamma isoform; test: Binding affinity to human PI3Kgamma equilibrate for 6 hrs by scan-kinetic platform assay; in short: as §1
[8] = molecular target: T1, Phosphatidylinositol 4,5-bisphosphate 3-kinase catalytic subunit gamma isoform; test: Binding affinity to human PI3Kgamma after 1 hr by KINOMEscan assay
[9] = molecular target: T1, Phosphatidylinositol 4,5-bisphosphate 3-kinase catalytic subunit gamma isoform; test: Binding affinity to human PI3Kgamma diluted 30 fold and equilibrate for 6 hrs by scan-kinetic platform assay; in short: as §1
[10] = molecular target: T3, Phosphatidylinositol 4,5-bisphosphate 3-kinase catalytic subunit alpha isoform; test: Binding affinity to human PI3Kalpha equilibrate for 1 hr followed by 30 fold dilution and re-equilibrate for 5 hrs by scan-kinetic platform assay; in short: as §1
[11] = molecular target: T4, Serine/threonine-protein kinase PLK4 (Homo sapiens) (UniProt O00444); test: Binding affinity to human PLK4 at 1 uM after 1 hr by KINOMEscan assay
T4 sequence (whole entry): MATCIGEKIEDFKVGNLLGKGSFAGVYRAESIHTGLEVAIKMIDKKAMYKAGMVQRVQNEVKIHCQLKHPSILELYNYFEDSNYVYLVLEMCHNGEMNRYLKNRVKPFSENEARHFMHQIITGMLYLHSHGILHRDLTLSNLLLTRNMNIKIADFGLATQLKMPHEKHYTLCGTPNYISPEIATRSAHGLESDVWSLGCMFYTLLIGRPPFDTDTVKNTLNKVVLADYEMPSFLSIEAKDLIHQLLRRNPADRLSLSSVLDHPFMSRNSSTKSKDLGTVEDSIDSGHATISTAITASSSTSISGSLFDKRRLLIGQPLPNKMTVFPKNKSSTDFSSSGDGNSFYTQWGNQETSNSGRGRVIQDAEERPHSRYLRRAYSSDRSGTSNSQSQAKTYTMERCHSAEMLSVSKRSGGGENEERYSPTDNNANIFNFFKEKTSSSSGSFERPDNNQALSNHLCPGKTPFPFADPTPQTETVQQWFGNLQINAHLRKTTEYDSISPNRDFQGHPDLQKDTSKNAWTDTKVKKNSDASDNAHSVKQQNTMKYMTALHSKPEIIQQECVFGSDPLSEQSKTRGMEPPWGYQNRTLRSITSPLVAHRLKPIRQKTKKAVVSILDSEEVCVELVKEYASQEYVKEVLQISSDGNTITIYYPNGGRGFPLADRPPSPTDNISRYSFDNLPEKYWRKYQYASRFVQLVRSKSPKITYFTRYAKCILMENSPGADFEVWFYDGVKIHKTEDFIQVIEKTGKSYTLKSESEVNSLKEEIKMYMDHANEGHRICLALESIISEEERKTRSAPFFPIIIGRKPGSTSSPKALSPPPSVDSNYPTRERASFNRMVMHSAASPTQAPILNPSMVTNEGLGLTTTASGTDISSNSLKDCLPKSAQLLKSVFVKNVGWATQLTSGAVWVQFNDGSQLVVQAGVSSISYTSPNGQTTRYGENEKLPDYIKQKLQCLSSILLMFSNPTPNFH

[12] = molecular target: Mitogen-activated protein kinase 9 (Homo sapiens) (UniProt P45984); test: Binding affinity to human JNK2 at 1 uM after 1 hr by KINOMEscan assay
Chain of Mitogen-activated protein kinase 9 (Homo sapiens) (P45984 whole entry, looked up): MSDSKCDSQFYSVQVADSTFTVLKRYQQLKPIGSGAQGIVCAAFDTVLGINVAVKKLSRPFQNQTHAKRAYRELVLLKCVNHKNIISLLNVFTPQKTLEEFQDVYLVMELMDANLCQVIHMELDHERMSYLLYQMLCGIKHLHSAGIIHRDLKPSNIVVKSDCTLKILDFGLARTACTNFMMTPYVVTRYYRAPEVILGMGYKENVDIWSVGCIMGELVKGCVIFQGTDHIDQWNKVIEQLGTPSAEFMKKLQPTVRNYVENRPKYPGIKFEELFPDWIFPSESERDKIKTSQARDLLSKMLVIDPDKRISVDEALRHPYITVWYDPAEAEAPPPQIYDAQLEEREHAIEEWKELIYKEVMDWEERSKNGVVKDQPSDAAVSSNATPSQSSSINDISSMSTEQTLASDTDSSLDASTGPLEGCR

T1 sequence (P48736 whole entry, canonical isoform): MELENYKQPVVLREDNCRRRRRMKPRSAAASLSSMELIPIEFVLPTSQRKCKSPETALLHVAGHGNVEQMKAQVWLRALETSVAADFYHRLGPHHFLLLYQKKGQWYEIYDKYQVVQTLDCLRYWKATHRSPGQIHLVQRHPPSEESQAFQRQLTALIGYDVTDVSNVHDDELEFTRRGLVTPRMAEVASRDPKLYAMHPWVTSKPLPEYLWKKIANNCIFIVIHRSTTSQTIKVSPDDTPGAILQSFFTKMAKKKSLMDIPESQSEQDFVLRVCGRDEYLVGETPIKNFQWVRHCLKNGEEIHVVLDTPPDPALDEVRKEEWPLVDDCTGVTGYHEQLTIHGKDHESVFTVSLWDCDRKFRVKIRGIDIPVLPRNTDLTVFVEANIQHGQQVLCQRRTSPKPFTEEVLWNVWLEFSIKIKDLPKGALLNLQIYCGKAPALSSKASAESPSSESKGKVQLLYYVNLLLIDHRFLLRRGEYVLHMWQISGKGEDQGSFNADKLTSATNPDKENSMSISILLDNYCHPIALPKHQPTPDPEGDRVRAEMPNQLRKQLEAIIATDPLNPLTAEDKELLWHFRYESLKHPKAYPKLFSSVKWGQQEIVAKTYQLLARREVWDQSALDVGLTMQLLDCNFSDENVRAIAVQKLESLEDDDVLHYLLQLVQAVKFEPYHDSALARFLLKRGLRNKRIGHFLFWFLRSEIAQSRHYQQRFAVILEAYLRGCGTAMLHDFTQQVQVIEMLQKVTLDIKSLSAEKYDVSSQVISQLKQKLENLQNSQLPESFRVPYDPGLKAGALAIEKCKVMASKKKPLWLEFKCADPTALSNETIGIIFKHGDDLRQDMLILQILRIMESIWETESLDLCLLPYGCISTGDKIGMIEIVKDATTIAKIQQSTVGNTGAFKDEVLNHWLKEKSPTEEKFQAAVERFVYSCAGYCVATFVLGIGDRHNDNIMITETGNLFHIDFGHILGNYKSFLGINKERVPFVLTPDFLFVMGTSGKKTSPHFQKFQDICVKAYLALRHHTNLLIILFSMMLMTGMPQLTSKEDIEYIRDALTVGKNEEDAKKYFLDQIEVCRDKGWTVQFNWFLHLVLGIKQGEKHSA
T3 sequence (P42336 whole entry, canonical isoform): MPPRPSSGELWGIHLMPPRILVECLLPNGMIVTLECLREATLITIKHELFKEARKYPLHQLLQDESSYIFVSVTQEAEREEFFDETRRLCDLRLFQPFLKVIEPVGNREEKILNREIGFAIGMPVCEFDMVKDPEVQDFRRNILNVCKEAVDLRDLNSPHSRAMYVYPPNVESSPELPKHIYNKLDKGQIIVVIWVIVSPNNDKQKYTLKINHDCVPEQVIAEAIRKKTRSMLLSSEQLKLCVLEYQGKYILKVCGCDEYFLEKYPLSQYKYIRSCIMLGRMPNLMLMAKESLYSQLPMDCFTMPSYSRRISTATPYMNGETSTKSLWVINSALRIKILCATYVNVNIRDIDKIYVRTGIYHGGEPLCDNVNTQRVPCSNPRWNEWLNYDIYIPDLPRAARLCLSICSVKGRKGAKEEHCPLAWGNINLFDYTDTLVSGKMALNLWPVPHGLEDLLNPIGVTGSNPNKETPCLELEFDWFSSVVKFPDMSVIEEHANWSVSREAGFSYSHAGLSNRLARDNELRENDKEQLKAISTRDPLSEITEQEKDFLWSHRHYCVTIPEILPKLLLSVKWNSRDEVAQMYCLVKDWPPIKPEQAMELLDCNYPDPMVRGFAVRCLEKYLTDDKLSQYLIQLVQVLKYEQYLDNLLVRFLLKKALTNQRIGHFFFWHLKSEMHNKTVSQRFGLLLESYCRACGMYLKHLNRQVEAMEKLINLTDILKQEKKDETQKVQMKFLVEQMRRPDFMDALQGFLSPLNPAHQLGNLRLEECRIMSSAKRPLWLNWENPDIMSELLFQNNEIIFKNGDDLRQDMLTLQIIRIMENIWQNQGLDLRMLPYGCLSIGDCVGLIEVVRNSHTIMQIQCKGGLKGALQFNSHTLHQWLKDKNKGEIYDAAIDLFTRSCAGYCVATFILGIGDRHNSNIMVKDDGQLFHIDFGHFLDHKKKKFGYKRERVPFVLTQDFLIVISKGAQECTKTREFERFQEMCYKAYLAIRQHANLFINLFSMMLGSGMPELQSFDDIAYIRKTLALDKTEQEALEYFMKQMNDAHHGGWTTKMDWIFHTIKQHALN
Chain of Phosphatidylinositol 4,5-bisphosphate 3-kinase catalytic subunit beta isoform (P42338 whole entry, canonical isoform): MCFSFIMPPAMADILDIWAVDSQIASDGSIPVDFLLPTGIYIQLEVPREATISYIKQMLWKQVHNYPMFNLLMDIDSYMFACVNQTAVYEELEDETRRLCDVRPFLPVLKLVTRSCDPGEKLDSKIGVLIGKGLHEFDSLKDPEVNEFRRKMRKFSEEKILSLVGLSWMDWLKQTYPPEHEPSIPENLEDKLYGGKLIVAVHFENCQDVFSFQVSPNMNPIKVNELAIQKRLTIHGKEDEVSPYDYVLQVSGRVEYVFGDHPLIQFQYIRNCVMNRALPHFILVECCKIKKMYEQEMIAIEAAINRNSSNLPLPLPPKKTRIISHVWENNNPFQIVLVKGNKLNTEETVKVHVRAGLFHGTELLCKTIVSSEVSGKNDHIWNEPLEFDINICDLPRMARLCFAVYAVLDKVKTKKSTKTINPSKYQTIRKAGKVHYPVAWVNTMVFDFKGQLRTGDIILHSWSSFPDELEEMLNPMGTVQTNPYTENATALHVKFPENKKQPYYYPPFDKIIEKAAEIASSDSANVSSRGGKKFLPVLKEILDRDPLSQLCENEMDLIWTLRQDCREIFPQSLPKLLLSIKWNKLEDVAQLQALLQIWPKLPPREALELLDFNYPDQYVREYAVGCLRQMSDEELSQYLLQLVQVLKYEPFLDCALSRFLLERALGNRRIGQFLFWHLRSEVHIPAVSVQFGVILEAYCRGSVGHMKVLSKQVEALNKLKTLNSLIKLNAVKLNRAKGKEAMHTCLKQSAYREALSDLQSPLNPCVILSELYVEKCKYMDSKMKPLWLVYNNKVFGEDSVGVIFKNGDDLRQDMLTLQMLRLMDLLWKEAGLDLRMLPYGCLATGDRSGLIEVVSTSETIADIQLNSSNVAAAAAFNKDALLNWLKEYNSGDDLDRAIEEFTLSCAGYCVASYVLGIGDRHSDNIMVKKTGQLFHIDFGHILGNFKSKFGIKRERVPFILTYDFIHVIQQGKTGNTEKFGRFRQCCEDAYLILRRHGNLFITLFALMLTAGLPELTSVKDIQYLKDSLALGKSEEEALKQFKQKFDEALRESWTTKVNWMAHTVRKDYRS

## CO/C=C/C(=O)c1cc2c3c(c(N)cc(NC(=O)C(C)C)c3n1)N=C2
[1]
  Kd: 4.4 to 7.3 nM
[2]
  IC50: 3 nM
[3]
  Kd: 5.7 nM
[4]
  Kd: 4.9 nM
[5]
  Kd: 10 nM
[6]
  Kd: 18 to 20 nM
[7]
  Kd: 1.9 to 2 nM
[8]
  Kd: 3.5 nM
[9]
  Kd: 80 to 100 nM
[10]
  Kd: 0.56 to 0.72 nM
[11]
  Activity: Active
[12]
  Activity: Active
